Results published in paper PMC12153341 (Nucleic Acids Research, 2025).
“And” between values parts separate entries of the source, which are not always exact repeats. Equal entries are not always repeated. “Also recorded” adds a separate entry of the source. One block for each molecule: values may come before it.

Tests used:
[1] = system: proteins in the vicinity of TurboID-Opto-KIF2C condensates, Flp-In T-Rex 293 cells; type: cell-based; settings: light OFF and ON conditions
Summary of the method: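 Flp-In T-REx 293 cells stably carrying TurboID-Opto-KIF2C, nocodazole-arrested, at 75% confluence, induced with 6 ng/ml doxycycline for 16 h. Biotin added while cells received 15 min of blue-light cycles (4 s light/30 s dark), or kept dark. Lysates sonicated and cleared; 1 mg protein bound to streptavidin-agarose 3 h at 4°C, stringently washed, boiled in Laemmli buffer. Detection by HRP immunoblot with ECL.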

[2] = system: Opto-KIF2C condensates in Flp-In T-REx 293 cells; assay: Opto-KIF2C foci formation; type: cell-based; settings: mitotic cells; for number of optogenetic KIF2C condensates formed upon blue light exposure: light ON
[3] = system: Opto-KIF2C condensates in Flp-In T-REx 293 cells; type: cell-based
Summary of the method: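 Opto-KIF2C expression induced with 1 μg/ml doxycycline for 16 h in cells plated at ~70% confluency in DMEM. Mitotic arrest used 100 ng/ml nocodazole for 16 h. Condensation induced under 488 nm LEDs at 10 mW/cm2, with 5 min of 4 s light/10 s dark cycles. Cells fixed in 4% PFA 15 min, permeabilized in 0.2% Triton 10 min, blocked in 3% BSA; primary and secondary antibodies 1 h RT each.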

[4] = system: Opto-KIF2C foci in Flp-In T-REx 293 cells; assay: SIM measurement of Opto-KIF2C foci area; type: cell-based; settings: mitotic cells, 5 min 488 nm light, about 0.1 μm^2 without nocodazole
KIF2C Nt (KIF2C1-79) = target: T1, KIF2C Nt (KIF2C1-79) (Homo sapiens, UniProt Q99661); type: binding; settings: 15N-labeled KIF2C1-79, molar ratios 1:0 to 1:2, DPBS pH 7.0, 10°C
T1 sequence (Q99661 1-79): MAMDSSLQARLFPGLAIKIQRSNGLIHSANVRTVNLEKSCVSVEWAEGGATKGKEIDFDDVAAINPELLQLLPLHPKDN

KIF2A Nt (KIF2A1-77) = KIF2A Nt (KIF2A1-77) (Homo sapiens, UniProt O00139); type: binding; settings: 15N-labeled KIF2A1-77, molar ratios 1:0 to 1:2, DPBS pH 7.0, 10°C
Sequence of KIF2A Nt (KIF2A1-77) (O00139 1-77): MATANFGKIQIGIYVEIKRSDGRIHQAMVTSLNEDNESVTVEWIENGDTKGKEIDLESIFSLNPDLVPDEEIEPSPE

[5] = target: KIF2C N-terminal domain, KIF2C_(1-79) (human) (UniProt Q99661); assay: ITC
[6] = target: KIF2A N-terminal domain, KIF2A_(1-77) (human) (UniProt O00139); assay: ITC
Sequence of KIF2A N-terminal domain, KIF2A_(1-77) (human) (O00139 1-77): as above

[7] = target: T2, BRCA2_(48-218) phosphorylated by PLK1 (human, UniProt P51587 48-218, phosphoserine 193, phosphothreonine 207; 15N-labelled); assay: NMR titration
T2 sequence (looked up): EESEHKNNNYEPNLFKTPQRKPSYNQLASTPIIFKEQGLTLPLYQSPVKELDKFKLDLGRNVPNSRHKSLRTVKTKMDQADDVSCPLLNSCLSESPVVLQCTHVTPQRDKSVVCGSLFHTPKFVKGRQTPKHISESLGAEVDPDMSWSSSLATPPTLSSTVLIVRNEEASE

Molecule: COc1cc2c(Nc3ccc(NC(=O)c4ccccc4)cc3)ncnc2cc1OCCCN1CCOCC1 [ZM447439]
- abundance of PLK1 in the vicinity of KIF2C condensates [1]: less abundant
- formation of KIF2C condensates formed without light ([2]; light OFF): completely abolished
- number of optogenetic KIF2C condensates formed upon blue light exposure ([2]; Noc (+)): did not change
- number of optogenetic KIF2C condensates formed upon blue light exposure ([2]; Noc (-)): mildly decreased
- BRCA2-pT207 in KIF2C condensates (immunofluorescence, co-localization) ([3]; Flp-In T-Rex 293 cells): could not detect; also recorded: abolished
- PLK1 and PLK1-pT210 within Opto-KIF2C condensates (immunofluorescence) ([3]; mitotic cells, absence or presence of nocodazole): unable to detect

Molecule: COC(=O)Nc1nc2ccc(C(=O)c3cccs3)cc2[nH]1 [nocodazole]
- area of the Opto-KIF2C condensates [4]: about 0.15 μm^2

- binding to KIF2C Nt by NMR chemical shift analysis (KIF2C Nt (KIF2C1-79)): did not detect any binding
- binding to KIF2A Nt by NMR chemical shift analysis (KIF2A Nt (KIF2A1-77)): did not detect any binding
Molecule: BRCA2_194-214: non-phosphorylated synthetic BRCA2 peptide, residues 194-214 (WSSSLATPPTLSSTVLIVRNE)

- Kd [5]: 480 nM and 1300 nM
- dH [5]: -19.1 kcal/mol and -12.1 kcal/mol
- Kd [6]: 600 nM
- dH [6]: -15.7 kcal/mol and -18.1 kcal/mol
Molecule: BRCA2_(194-214(pT207)) peptide (from UniProt P51587 194-214)

- binding result [7]: binds
B1: KIF2C N-terminal domain, KIF2C_(1-79) (domain or fragment, human, UniProt Q99661 1-79, looked up)
chain: MAMDSSLQARLFPGLAIKIQRSNGLIHSANVRTVNLEKSCVSVEWAEGGATKGKEIDFDDVAAINPELLQLLPLHPKDN
modifications: 15N-labelled where it is the observed protein in NMR
